Bioassay records (PubChem BioAssay)
T cruzi inh = T. cruzi replication inhibition. T. cruzi beta-gal in NIH3T3, luminescence, 90 h. inhibition, % (test concentration not listed). actives 1.4% (n = 300,000). AID 1885;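 active means mean inhibition across valid replicates above about 55%, limit read from the data; inconclusive means mean below that limit but half or more replicates reach it; inactive means mean below it, under half of replicates reach it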;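 further: signal also drops with host cell toxicity which is not excluded here; 0% = plate median of DMSO wells and 100% = zero luminescence signal; higher percent means less beta-gal luminescence so fewer parasites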
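System: mouse NIH/3T3 fibroblasts infected with β-gal-expressing T. cruzi Tulahuen C4 / Input: NIH/3T3 cells, 5,000 per well / Buffer or medium: Low-serum DMEM with 2% FBS / Probe or stimulus: 5000 reporter trypomastigotes per well / Schedule: ≥90 h infection period, 3 h prior cell attachment / Measured by: GalScreen luminescence, 60 min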
HSF-1 act = increases HSF-1 driven luciferase reporter signal. AID 504408. NIH3T3-HGL HSF-1 luciferase reporter, MG132, 8 h; 100% = twice DMSO control signal. activation, % at 9 µM. actives 1.7% (n = 300,000);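 active means mean replicate activation of at least 50% with a set share of replicates each reaching 50%; inconclusive means only one of those two conditions met; inactive means mean below 50% and too few replicates reaching it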;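 further: 0% = median of the neutral control wells and 100% = twice that signal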
N-glyco inh = N-linked glycosylation inhibition. D54 ERlucT glycosylation luciferase reporter, 24 h; percent of 100 nM tunicamycin response. reporter increase, % at 12.5 µM. actives 0.23% (n = 360,000). AID 588692;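 active means mean luciferase reporter signal, scaled so untreated is 0 and the glycosylation-blocking control 100, at or above a set limit in every replicate; inconclusive means mean reaches the limit but not every replicate does; inactive means mean below the limit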;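 further: luciferase carries N-glycosylation sites so blocking glycosylation raises the light; 0% = median of neutral control wells and 100% = median of 100 nM tunicamycin wells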
PvdQ inh = blocks Pseudomonas aeruginosa PvdQ acylase activity | purified PvdQ acylase, fluorescence plate reader | inhibition, % at 10 µM | actives 0.063% (n = 340,000); in the data active means inhibition above about 30%, passing the limit was not always enough; inconclusive means no clear call, values can overlap the other calls;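 further: 0% = vehicle neutral wells and 100% = reference inhibitor wells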
PfHsp90 yeast 2 = inhibits growth of yeast expressing Plasmodium falciparum Hsp90; actives 0.32% (n = 310,000); S. cerevisiae expressing PfHsp90, BacTiter-Glo ATP, 48 h; yeast lacking PDR1 and PDR3 efflux regulators; inhibition, % at 9.4 µM; AID 504621;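 active means every replicate shows inhibition above about 80%, whatever the replicate mean, limit read from the data; inconclusive means mean inhibition reaches the set limit but some replicate falls short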;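 further: 0% = DMSO neutral controls and 100% = 20 µM radicicol positive controls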
CaV13 FRET inh = Disruptors of the CACNA1D IQ motif to Ca2+-dependent inactivation inhibitor domain association, primary screening, Förster resonance energy transfer in intact living …. HEK cells, CFP/YFP FRET ICDI-IQ, plate reader, 10 min; percent FRET-ratio fall versus neutral wells. inhibition, % at 12.3 µM. actives 0.098% (n = 340,000). AID 743397;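 active means mean replicate inhibition of at least 30% and at least 1% of replicates passing that level; inconclusive means only one of the two criteria is met; inactive means neither criterion is met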;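 further: 0% = median of the neutral control wells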
* = called active by the depositor; ? = inconclusive; . = not tested or not shown. Most compounds without a hit are left out; they make up all but 3% or so of the library.

SMILES | T cruzi inh | HSF-1 act | N-glyco inh | PvdQ inh | PfHsp90 yeast 2 | CaV13 FRET inh
Cn1cc(C(=O)O)c(-c2ccc3c(c2)OCCCO3)n1 | -9 | -3 | 2 | -9 | -9 | -3
Cc1ccc(-c2cc(C(=O)NC3CCCC3)no2)cc1 | -4 | 35 | -8 | -4 | -13 | -4
CC(C)Nc1ccc(Nc2ccnc3cc4ccccc4cc23)cc1 | 58* | 1 | -7 | -13 | -6 | 0
COc1ccc(/C=N/N2CCN(Cc3ccccc3)CC2)cc1 | 9 | -10 | 4 | -10 | 20 | -18
CC(=O)Nc1ccc(S(=O)(=O)N2CCC(c3nc4ccc(C)cc4[nH]3)CC2)cc1 | 5 | -8 | 4 | -8 | -22 | -5
CCOC(=O)N1CCN(c2ccc(F)cc2[N+](=O)[O-])CC1 | 3 | -2 | 3 | -3 | 24 | -3
COc1cccc(CNc2cccc3cccnc23)c1O | 13 | 76* | 11 | 1 | -13 | -8
Cc1cc(=O)[nH]c(N/N=C/c2c[nH]c3ccccc23)n1 | -20 | 36 | 2 | -5 | -32 | -4
Cc1ccc2c(CN(C)Cc3ccccc3)cc(=O)oc2c1C | 11 | 74* | -15 | -12 | 5 | -3
COc1cccc(CN2CCCC(CNC(=O)c3ccc(F)cc3)C2)c1OC (stereo not given) | 68* | 8 | -1 | -11 | 10 | -19
OCCCN=c1cc(-c2ccccc2)oc2ccc(Cl)cc12 | 5 | ? | 58* | -8 | -10 | .
COc1cc(Cl)c(CC(=O)c2c[nH]c3ccccc23)cc1OC | 14 | 62* | -4 | -17 | -32 | -7
COC(=O)c1ccc(N2CCC(c3cc(-c4ccc(OC)cc4)n[nH]3)CC2)c([N+](=O)[O-])c1 | 45 | -7 | -1 | 6 | -89 | -6
O=[N+]([O-])c1ccc(-c2cn(-c3ccccc3)c(=S)[nH]2)cc1 | -10 | 30 | 2 | 6 | -1 | -4
CCN(Cc1ccncc1)C(=O)c1cc(Br)cc(Br)c1O | -16 | 51* | 1 | -2 | -21 | -4
OC(CNCCc1ccc(C(F)(F)F)cc1)COc1cccc2ccccc12 (stereo not given) | 60* | 26 | -3 | 4 | . | -5
COC(=O)c1ccc(-c2noc(CN(C)CC3CCCCO3)n2)cc1 (stereo not given) | -1 | -8 | 4 | 4 | 1 | -6
CCOC(=O)C1=C(C)NC(=O)NC1c1cc(Br)c(O)c(OC)c1 (stereo not given) | 6 | 19 | 2 | -14 | -15 | .
CCCc1cc(C(=O)Nc2cc(C)ccc2O)no1 | -26 | 120* | 3 | 3 | 19 | -4
NC(=O)c1ccccc1NC(=O)COc1ccc(Cl)cc1 | 2 | 21 | -3 | -10 | -7 | -4
CCc1ccc2c(c1)C(=O)c1ccccc1C2=O | ? | 81* | -3 | -5 | 2 | -1
Cc1ccc(OCc2nnc(SCC(=O)Nc3cccc4ccccc34)n2-c2ccccc2)cc1 | 16 | 73* | -6 | 4 | -5 | -5
FC(F)(F)c1cnc(/C=C/Nc2ccccc2Cl)c(Cl)c1 | -4 | 52* | 1 | -3 | 19 | .
S=C1NC2=C(CCCC2=C2SCCCS2)C(c2ccccc2)N1 (stereo not given) | 19 | 3 | -1 | -7 | -13 | -7
O=[N+]([O-])c1cc([N+](=O)[O-])c(Oc2c(F)cccc2F)cc1NN1CCCCC1 | -25 | 62* | 2 | -14 | 23 | -5
SMILES | T cruzi inh | HSF-1 act | N-glyco inh | PvdQ inh | PfHsp90 yeast 2 | CaV13 FRET inh
COc1ccc(-c2nc3ccc(C)cn3c2CC(C)(C)C)cc1OC | . | . | 1 | . | . | -5
Cc1c(C(=O)OC(C)CCN(C)C)oc2ccccc12 (stereo not given) | 57* | 38 | 0 | -9 | . | -5
CC(C)C[C@H]1COc2c(Cl)cccc2S(=O)(=O)N1Cc1cccc(Cl)c1 | . | . | . | . | . | -6
CCCCS(=O)(=O)N1CCCc2nc(-c3ccc(Br)cc3)ccc21 | . | . | . | . | . | -4
CC(Nc1nc(-c2cccnc2)nc2ccccc12)c1ccc(F)cc1 (stereo not given) | 56* | 20 | 24 | -10 | 12 | -7
CN(C)c1ccc(/C=C/c2cc[n+]([O-])cc2)cc1 | -4 | 17 | . | . | . | .
O=C(NCCN1CCOCC1)C(=O)NCC1OCCN1S(=O)(=O)c1ccc(Cl)cc1 (stereo not given) | . | . | 2 | . | . | -13
Cc1nc(C)c(Cc2ccccc2Cl)c(=O)[nH]1 | 4 | 3 | 7 | -12 | -5 | -3
Cn1c(/C=C/c2ccccc2[N+](=O)[O-])nc2ccccc2c1=O | 9 | 20 | -1 | 8 | 1 | -5
COc1cc(NS(=O)(=O)c2ccc(C)cc2)c2ncccc2c1 | 78* | -83 | -16 | -15 | . | -9
CCN(CC)CCNC(=O)c1cc2c(s1)-c1ccccc1SC2 | 55* | 3 | -12 | 7 | -3 | -21
CCC1CCc2sc(C(=O)NC3CCN(Cc4ccccc4)CC3)cc2C1 (stereo not given) | 60* | -6 | -1 | -10 | . | -5
O=C(NCc1ccccc1)[C@@H]1CCCN1C(=O)[C@H]1CCCN1C(=O)c1ccc(OC(F)(F)F)cc1 | . | . | . | . | . | -10
C=CCN1C(=O)c2n[nH]c(C(C)C)c2C1c1ccccc1 (stereo not given) | . | . | . | . | . | -4
COCCNC(=O)/C(C#N)=C/c1ccc(N2CCOCC2)o1 | 19 | -6 | 3 | 4 | -2 | -5
Cc1ccc(CNC(=O)c2cn(C3CCCCC3)c(=O)c3c2c2ccccc2n3C)o1 | 16 | 79* | 2 | 2 | -30 | -5
Cc1cc(OCc2nc(-c3cccs3)no2)cc(C)c1Cl | -2 | 17 | -2 | -16 | -1 | -7
CCn1c(/C=C/N(C)c2ccccc2)[n+](CC)c2ccc(Cl)cc21 | 77* | -7 | 4 | -10 | 12 | -5
O=C(C1CCC(Cn2c(=S)[nH]c3ccccc3c2=O)CC1)N1CCOCC1 (stereo not given) | -2 | 33 | -1 | 1 | . | -4
CCOC(=O)N1CCN(c2cc(N3CCN(CC)CC3)c(F)cc2[N+](=O)[O-])CC1C (stereo not given) | 60* | -8 | -7 | 13 | -21 | -8
Cc1cc(N2CCN(C(=O)OC(C)(C)C)C[C@@H]2C)ccc1Br | . | . | . | . | . | -7
N#C/C(C(=O)Nc1ccc(Cl)cc1)=C(/S)Nc1ccccc1 | 79* | 6 | 2 | -7 | 73 | -4
Cc1[nH][nH]c(=O)c1C=NCc1cccnc1 | -20 | 26 | 2 | -5 | . | 1
Cc1ccc(-c2noc(CCC(=O)Nc3cc(C)ccn3)n2)cc1 | -20 | 69* | -1 | -19 | 32 | 0
CCOC(=O)c1c(NC(C)=O)sc2c1CCC(C=O)=C2Sc1ccccc1 | 4 | ? | 32* | -13 | -8 | -10
COc1ccc(OC)c(/C=C/C(=O)c2ccc3c(c2)OCCO3)c1 | -12 | 66* | 3 | -8 | 13 | -129
